LYP act: LYP phosphatase activators, primary screen, biochemical, DiFMUP fluorescence, 2 µM; recombinant LYP; 0 = plate median, 100 = signal doubled; activation, % at 2 µM; AID 697, 2007; 96,000 tested, 0.11% active; Tyrosine-protein phosphatase non-receptor type 22 (Homo sapiens), Q9Y2R2;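 active = activation at 2 µM above a set limit, the mean plus 5 SD, cut at about 37% in these data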
PLK1 inh: human PLK1 kinase inhibitors, primary screen, biochemical, TR-FRET; recombinant PLK1 kinase, TR-FRET peptide phosphorylation; inhibition, % at 10 µM; 97,000 tested, 0.53% active; AID 619, 2007;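 active = inhibition of 50% or more in the single-concentration screen; inactive = inhibition below 50%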;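 note: 0% = DMSO max control and 100% = H-89 dihydrochloride min control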
PLK1 PBD inh: Plk1 polo box domain binding inhibitors, primary screen, biochemical, fluorescence polarization | Plk1 PBD phosphopeptide binding | 97,000 tested, 0.13% active | inhibition, %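 (tested at about 20 µM)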 | Serine/threonine-protein kinase PLK1 (Homo sapiens), P53350; in the data active = inhibition above about 34%, passing the limit was not always enough
EphB4 ephrin blk: EphB4-ephrin-B2 interaction antagonists, primary screen, biochemical, TNYL-RAW peptide probe, fluorescence polarization | 97,000 tested, 0.15% active | Ephrin type-B receptor 4 (Homo sapiens), P54760 | inhibition, % at 7 µM | EphB4 LBD / TNYL-RAW-Alexa532 peptide;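 active = inhibition above the screen-wide mean inhibition plus 3 SD, cut at about 15% in these data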;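 note: 0% = DMSO wells and 100% = excess unlabeled TNYL-RAW peptide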
Target sequence (P54760 whole entry, looked up, the tested form may be a part): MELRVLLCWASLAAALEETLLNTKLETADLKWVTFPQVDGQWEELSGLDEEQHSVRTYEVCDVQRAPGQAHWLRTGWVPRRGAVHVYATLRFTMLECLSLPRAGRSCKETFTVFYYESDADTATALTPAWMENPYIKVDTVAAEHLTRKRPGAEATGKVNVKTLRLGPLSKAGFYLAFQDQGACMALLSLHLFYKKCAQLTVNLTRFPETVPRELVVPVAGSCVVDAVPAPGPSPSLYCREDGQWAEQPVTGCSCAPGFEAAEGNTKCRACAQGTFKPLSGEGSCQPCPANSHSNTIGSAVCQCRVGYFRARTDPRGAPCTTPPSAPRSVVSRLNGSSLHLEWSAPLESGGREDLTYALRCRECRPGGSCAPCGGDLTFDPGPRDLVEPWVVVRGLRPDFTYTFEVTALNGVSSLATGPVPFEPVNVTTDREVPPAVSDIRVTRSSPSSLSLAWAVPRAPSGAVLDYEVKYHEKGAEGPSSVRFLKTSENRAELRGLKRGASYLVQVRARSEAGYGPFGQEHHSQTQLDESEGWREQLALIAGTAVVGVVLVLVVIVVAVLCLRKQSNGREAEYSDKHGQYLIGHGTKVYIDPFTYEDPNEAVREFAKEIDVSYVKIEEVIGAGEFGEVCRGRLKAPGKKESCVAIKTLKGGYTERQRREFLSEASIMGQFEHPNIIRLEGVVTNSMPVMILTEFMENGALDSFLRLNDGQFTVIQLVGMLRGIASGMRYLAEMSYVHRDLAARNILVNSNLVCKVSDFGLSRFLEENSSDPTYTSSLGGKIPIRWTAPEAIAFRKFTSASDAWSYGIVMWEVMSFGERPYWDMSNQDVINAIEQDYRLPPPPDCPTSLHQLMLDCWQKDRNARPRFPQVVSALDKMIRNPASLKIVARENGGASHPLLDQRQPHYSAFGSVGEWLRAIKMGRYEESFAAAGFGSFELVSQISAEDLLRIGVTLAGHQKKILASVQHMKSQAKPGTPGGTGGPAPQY
PTPN22 inh 2: PTPN22 phosphatase inhibitors, primary screen, biochemical, DiFMUP fluorescence, 2 µM | inhibition, % at 2 µM | recombinant LYP catalytic domain | 96,000 tested, 0.21% active;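 active = inhibition at 2 µM at or above a set limit, the screen mean plus 3 SD, cut at about 24% in these data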;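 note: 0% = DMSO with enzyme and 100% = enzyme fully blocked by orthovanadate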
HIV Rev-RRE inh: HIV-1 Rev-RRE binding inhibitors, primary screen, biochemical, FRET, protein-RNA interaction; P05866; Rev peptide-RRE RNA binding; inhibition, % at 8 µM; 97,000 tested, 0.79% active;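 active = inhibition above the screen-wide mean plus 3 SD, cut at about 35% in these data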;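 note: 0% = median DMSO wells and 100% = median Neomycin B control wells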
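Test system: Cy5-tagged RRE RNA duplex with fluorescein-tagged Rev peptide; Probe or stimulus: labelled Rev peptide; Schedule: 5 min preincubation and 15 min binding, 25 °C; Signal: FRET fluorescence readout; Evaluation: % inhibition from 671/540 nm acceptor-to-donor ratio, scaled between controls; Control set: DMSO and neomycin B.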
The depositor's hits bear a star; [ ] = another dose, or the depositor's remark. Most compounds without a hit are left out; they make up all but 2% or so of the library.

SMILES	LYP act	PLK1 inh	PLK1 PBD inh	EphB4 ephrin blk	PTPN22 inh 2	HIV Rev-RRE inh
Cc1ccnc(-n2c(C)cc(C=C3C(=O)N(C)C(=S)N(C)C3=O)c2C)c1	-6	-8	12	-5	4	52*
CC1=C(C(=O)N2CCC3(CC2)OCCO3)C2(CCC(C)CC2)OC1=O (stereo not drawn)	4	-13	-14	20*	0	4
CC(C)N1C(=O)/C(=C/C=C/c2ccco2)C(=O)N(Cc2ccco2)C1=O	2	-16	-50	-5	0	53*
CCOC(=O)c1c(-n2c(C)cc(/C=C3/C(=O)NC(=O)N(CC)C3=O)c2C)sc2c1CCCC2	6	-11	-24	-10	-8	6
S=C(c1ccc(Cl)cc1)N1CCOCC1	-9	-3	-16	1	7	4
CCN(CC)c1ccc(N=Cc2c(O)n(-c3ccccc3C)c(=O)[nH]c2=O)cc1	-9	-15	-22	-1	7	66*
CCOc1ccc(N=Cc2c(O)n(C(C)(C)C)c(=O)[nH]c2=O)cc1	-6	-14	1	-1	8	6
CCOC(=O)c1c(-n2c(C)cc(C=C3C(=O)NC(=S)NC3=O)c2C)sc2c1CCCC2	-24	-27	42	2	29*	41*
Cc1ccc(/C=C2/C(=O)NC(=O)N(CCc3ccc(F)cc3)C2=O)o1	5	-8	-3	-4	0	-3
CC(=Nc1ccc2c(c1)CCC2)c1c(O)n(C2CCCCC2)c(=O)[nH]c1=O	-6	-13	-3	-5	7	7
CCN1/C(=C\C=C\C2=[N+](CC)c3ccccc3C2(C)C)C(C)(C)c2ccccc21	6	53*	-77	-88	-3	57*[fluorescence artefact?]
CCOc1ccc(-n2c(O)c(C=Nc3ccc(N(CC)CC)cc3)c(=O)[nH]c2=O)cc1	-14	-22	-4	3	12	71*
O=c1c2ccccc2nc(-c2ccoc2)n1-c1ccccc1Cl	-5	-34	-7	-4	7	6
O=c1c2ccccc2[nH]c(=S)n1-c1ccc2c(c1)OCO2	-2	-1	18	2	0	8
CCOCCCn1c(N)c(C(=O)Nc2sc3c(c2C(=O)OC)CCCC3)c2nc3ccccc3nc21	-12	12	-20	-5	11	49*
Cc1cc(NC(=O)CCC(=O)N2CCC3(CC2)OCCO3)no1	1	-4	-19	-1	-2	12
COc1ccc(Cn2c(N)c(C(=O)NCc3ccco3)c3nc4ccccc4nc32)cc1	-11	55*	-19	8	11	30
O=C1C2CCCN2C(c2ccc(Cl)c(Cl)c2)N1c1ccccn1 (stereo not drawn)	4	2	-2	2	-8	7
CCN(CC)CCCNC(=O)c1c(O)c2ccccc2n(Cc2ccccc2)c1=O	-22	-6	-12	5	24*	3
CCOC(=O)c1c(NC(=O)c2c(N)n(CCCOC)c3nc4ccccc4nc23)sc2c1CCCC2	17	-8	4	2	-14	7
CCn1c(O)c(C=Nc2ccc(N3CCOCC3)cc2)c(=O)n(CC)c1=S	-5	-4	1	16*	4	98*[fluorescence artefact?]
Cc1ccc(N2C(=O)/C(=C/N3CCN(C(=O)c4ccco4)CC3)C(=O)NC2=S)cc1C	2	-10	24	-5	3	20
O=C1C2CCCN2C(c2ccc(Cl)cc2)N1c1ccccn1 (stereo not drawn)	-6	-15	-1	-7	4	5
CCn1c(O)c(C(=O)CC2NCCc3ccccc32)c(=O)n(CC)c1=S (stereo not drawn)	5	-10	-1	-2	-7	48*
CN1C(=O)C(=Cc2ccc(N3CCCCC3)o2)C(=O)N(C)C1=S	-5	-23	-168	-3	8	121*[fluorescence artefact?]
O=C1NC(=O)N(c2ccc3c(c2)OCO3)C(=O)/C1=C/c1ccc(N2CCCCC2)o1	5	-40	-81	-3	-4	124*[fluorescence artefact?]

Assay outcomes: PubChem BioAssay, several laboratories
